Assay outcomes from PubChem BioAssay.
FGF22 binding: binders of recombinant human FGF22 by thermal shift. activity (Tm shift, normalised), % at 9.99 µM. SYPRO orange fluorescence; percent of sucrose octasulfate shift, DMSO zero. 340,000 compounds, 1.5% hits. AID 651658;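 active means mean Tm shift, scaled 0 neutral to 100 positive control, at about 1.3% or above, every replicate too, limit read from the data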
Target sequence (Q9HCT0 whole entry, looked up): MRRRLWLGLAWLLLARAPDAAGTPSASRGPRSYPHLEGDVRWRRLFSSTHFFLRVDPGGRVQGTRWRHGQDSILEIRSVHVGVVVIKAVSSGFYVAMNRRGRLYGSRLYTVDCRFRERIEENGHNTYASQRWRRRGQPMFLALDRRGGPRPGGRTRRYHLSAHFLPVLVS
PglD DTNB: blocks C. jejuni PglD acetyltransferase activity. purified PglD enzyme, DTNB colorimetric CoA detection. inhibition, % at 12.5 µM. 360,000 compounds, 0.098% hits; in the data active means inhibition above about 16%, passing the limit was not always enough
Vif inh: inhibitors of HIV Vif | HEK293T cells, Vif self-association by quenched fluorescence, imaging, 24 h | inhibition, % at 7.49 µM | 340,000 compounds, 0.35% hits; in the data active means inhibition above about 50%, passing the limit was not always enough
Ecoli rRNA inh: inhibits bacterial ribosomal RNA function over humanized ribosomes; E. coli WT GFP vs humanized-ribosome RFP mutants, fluorescence, 24 h; hits give low values; DMSO median 0, no signal -100; GFP signal change (wild-type ribosome), % (concentration not given with the values); 350,000 compounds, 1.6% hits;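 active means significant combined selectivity score with lowered wild-type GFP, culture density cut under 30%, mutant RFP and density less affected; inactive means any of these conditions unmet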
PGC1a acetyl inh: PGC1a acetylation modulation, inhibitor mode; inhibition, % at 15.6 µM; U2OS PGC1a acetylation, AlphaScreen anti-acetyl-lysine; with virally co-expressed GCN5 acetyltransferase; 350,000 compounds, 0.17% hits; AID 651687;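 active means every replicate shows inhibition of at least 40%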;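 further: 0% = neutral control wells and 100% = positive control wells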
Cneo AK release: causes C. neoformans cell lysis; adenylate kinase release luminescence, 4 h; normalised: neutral wells 0, clomiphene wells 100; lysis activity, % at 15 µM; 360,000 compounds, 0.2% hits; AID 651654;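 active means mean lysis activity across replicates of at least 80%, whatever share of replicates individually reach that level; inactive means mean lysis activity below 80%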
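Assay system: Cryptococcus neoformans yeast cells / Dosing: single-point compound dose / Timing: 4 h at 37 °C static, read 1 h later / Measured by: luminescence of released adenylate kinase using an AK detection reagent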
Active calls of the source: *; · = no result shown. Rows were chosen to be rich in hits. Some 2.9% of all compounds tested hit in one or more screens of this group.

SMILES | FGF22 binding | PglD DTNB | Vif inh | Ecoli rRNA inh | PGC1a acetyl inh | Cneo AK release
O=C(C[C@H]1C=C[C@H](NC(=O)C2CC2)[C@@H](CO)O1)NCCCN1CCOCC1 | 0 | 2 | · | 2 | 11 | -1
COc1ccc(C2CC(c3ccc4ccccc4c3)=NN2C(=O)CN2CCC(C(N)=O)CC2)cc1 (stereo not drawn) | 0 | 0 | 14 | -48* | 7 | 1
CC(C(=O)O)n1ncc2ccccc2c1=O (stereo not drawn) | 0 | 4 | -7 | 8 | -1 | 1
C[C@H](CO)N1C[C@H](C)[C@H](CN(C)S(=O)(=O)c2ccc(F)cc2)Oc2ccc(NC(=O)NC3CCCCC3)cc2CC1=O | 0 | -9 | · | 0 | 8 | -1
COc1ccc(CN(C)C[C@H]2OCCCC[C@H](C)Oc3ccc(NS(=O)(=O)c4ccc(F)cc4)cc3C(=O)N([C@H](C)CO)C[C@@H]2C)cc1 | 0 | -2 | · | -3 | 1 | -1
COc1ccccc1-c1cnc2c(c1)C(=O)N([C@@H](C)CO)C[C@@H](C)[C@H](CN(C)Cc1ccncc1)O2 | 0 | -3 | · | -2 | -7 | 1
COC(=O)C1=CN(c2ccc(OC)cc2OC)C(N)=C(C#N)C1c1ccc(OC)cc1 (stereo not drawn) | 0 | · | · | -26* | · | ·
O=C(c1ccc(F)cc1)N1CC(=O)N2[C@H](CO)[C@H](c3ccc(C#CC4CC4)cc3)[C@H]2C1 | · | · | · | -4 | 3 | ·
Cc1ccc2c(Cl)c(C(=O)N/N=C/c3cccn3C)sc2c1 | 0 | -2 | 0 | -22* | -1 | 9
CS(=O)(=O)N1CCc2cc(C(=O)N3CCN(c4ccccc4)CC3)ccc21 | 0 | 4 | 1 | 2 | -6 | 0
CC(=O)Nc1ccc(NC(=O)[C@@H]2CCCC[C@@H]2C(=O)O)cc1 | 0 | 5 | 83* | 20 | · | 4
Cc1ccc(C2=NC(C(F)(F)F)(C(F)(F)F)c3c(n(-c4ccc(F)cc4)c(=O)[nH]c3=O)N2)cc1 | · | · | -19 | · | · | ·
Cc1ccc(S(=O)(=O)NCC(=O)N/N=C/c2ccccc2O)cc1 | 0 | -1 | · | -31* | 14 | -2
CCN(CC)c1ccc(N=Cc2ccc([N+](=O)[O-])o2)cc1 | 0 | · | -6 | · | · | ·
O=C(N/N=C/C=C/c1ccccc1)c1cccc(Br)c1 | 1.4* | 0 | 6 | -5 | -1 | 2
C/C=C/c1cnc2c(c1)C(=O)N([C@@H](C)CO)C[C@H](C)[C@@H](CN(C)S(=O)(=O)c1ccc(OC)cc1)O2 | 0 | 2 | · | -1 | -5 | 1
Cc1ccc(C)c(S(=O)(=O)Nc2ccccc2C(=O)Nc2ccc(S(=O)(=O)Nc3ncccn3)cc2)c1 | 0 | 6 | 5 | -31* | 6 | 1
Cc1cc(C)c(C)c(S(=O)(=O)N2CCCCC2C(=O)O)c1C (stereo not drawn) | 0 | 0 | 55* | -4 | -1 | 3
CCO[C@@H]1OC(C(=O)O)=C[C@H](C2CC2)[C@H]1CCCO | 44* | 0 | 0 | 8 | -3 | 2
CCNC(=O)C[C@@H]1CC[C@@H]2[C@@H](COc3ccc(NC(=O)c4ccc(C(F)(F)F)cc4)cc3C(=O)N2C)O1 | 0 | 2 | · | -1 | 13 | -1
Cc1cccc(N2C(=O)C(O)=C(C(=O)c3cccs3)C2c2ccc(C(C)C)cc2)n1 (stereo not drawn) | 0 | · | 5 | -23* | -2 | ·
COc1ccc(OC)c2[nH]c(=O)c(CCNC(=O)c3cccs3)cc12 | 44* | · | 15 | 1 | · | ·
COc1ccc(NC(=O)Nc2cccc3c2O[C@H](CN(C)Cc2ccncc2)[C@@H](C)CN([C@H](C)CO)C3=O)cc1 | 0 | -2 | · | 2 | 5 | -2
